Laboratory results taken from ChEMBL document CHEMBL6109076, “Design and synthesis of novel thioether analogs as promising antiviral agents: In vitro activity against enteroviruses of interest” (Eur J Med Chem, 2025).

Experiments:
[1] = Selectivity index, ratio of CC50 for cytotoxicity against human MRC5 cells to EC50 for antiviral activity against Enterovirus A71 infected in human MRC5 cells; type: toxicity, cell-based; conditions: read-out: Selectivity Index
Coxsackievirus = test: Antiviral activity against Coxsackievirus A24 UVE/CV-A24/2010/LA/HFMK14 infected in human MRC5 cells assessed as […]; type: functional, organism-based; conditions: UVE/CV-A24/2010/LA/HFMK14, MRC5
Human echovirus 30 = test: Antiviral activity against Echovirus 30 strain UVE/E-30/2013/FR/4-MRS2013 infected in human MRC5 cells assessed as […]; type: functional, organism-based, Echovirus E30; conditions: Enterovirus B, UVE/E-30/2013/FR/4-MRS2013, MRC5
In short: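 MRC-5 cells seeded the day before infection in assay medium with 2.5 % FBS. After 24 h, compounds added as eight ½ dilutions, then virus added. On day 3 post-infection, supernatant harvested and viral RNA quantified by RT-qPCR (pan-enterovirus probe/primers, synthetic RNA standard curve). Inhibition calculated relative to four virus control wells per plate. EC50 obtained by nonlinear regression (log(inhibitor) vs response, variable slope, three parameters); two independent experiments.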

[2] = Cytotoxicity against human MRC5 cells; type: toxicity, cell-based
In short: (§1)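 CC50 was measured in parallel on compound-treated uninfected cells, run alongside the antiviral assay. Cells were seeded one day ahead in assay medium with 2.5 % FBS (RD at 50000 cells/well) and held at 37 °C, 5 % CO2; MRC-5 were grown in BME with 10 % FBS. Compounds were added as eight ½ dilutions. CC50 came from nonlinear regression (log(inhibitor) vs response, variable slope, three parameters); median ± std of two independent experiments.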

[3] = Selectivity index, ratio of CC50 for cytotoxicity against human MRC5 cells to EC50 for antiviral activity against Coxsackievirus A24 UVE/CV-A24/2010/LA/HFMK14 infected in human MRC5 cells; type: toxicity, cell-based; conditions: read-out: Selectivity Index
In short: (§2)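 In MRC-5 cells, SI = CC50/EC50. EC50 comes from the 3-day RT-qPCR viral RNA inhibition assay with eight ½ dilutions. CC50 was measured in parallel on compound-treated uninfected MRC-5 cells. Both values derived by nonlinear regression (three-parameter, variable slope); two independent experiments.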

Enterovirus A71 [4] = test: Antiviral activity against Enterovirus A71 Laos2011 HFMD18T infected in human MRC5 cells assessed as reduction in viral replication incubated for 72 hrs by RT-qPCR analysis; type: functional, organism-based; conditions: Enterovirus A, MRC5, 72 h
[5] = Selectivity index, ratio of CC50 for cytotoxicity against human RD cells to EC50 for antiviral activity against Enterovirus A71 infected in human RD cells
[6] = Cytotoxicity against human RD cells; type: toxicity, cell-based; in short: as §1
Enterovirus A71 [7] = test: Antiviral activity against Enterovirus A71 Laos2011 HFMD18T infected in human RD cells assessed as reduction in viral replication incubated for 72 hrs by RT-qPCR analysis; type: functional, organism-based; conditions: Enterovirus A
[8] = Cytotoxicity against Chinese hamster CHO cells
Enterovirus A71 [9] = test: Antiviral activity against Enterovirus A71 Laos2011 HFMD18T infected in human RD cells assessed as RNA copies measured per ml of supernatant at 10 uM treated 4 hr post infection measured after 72 hrs; type: functional
Enterovirus A71 [10] = test: Antiviral activity against Enterovirus A71 Laos2011 HFMD18T infected in human RD cells assessed as RNA copies measured per ml of supernatant at 10 uM pretreated 1 hr before infection measured after 72 hrs relative to control; type: functional
Enterovirus A71 [11] = test: Antiviral activity against Enterovirus A71 Laos2011 HFMD18T infected in human RD cells assessed as inhibition of viral RNA measured per ml of supernatant at 10 uM pretreated 1 hr before infection measured after 72 hrs; type: functional; conditions: Enterovirus A
Enterovirus A71 [12] = test: Antiviral activity against Enterovirus A71 Laos2011 HFMD18T infected in human RD cells assessed as RNA copies measured per ml of supernatant at 10 uM treated 1 hr post infection measured after 72 hrs
[13] = Selectivity index, ratio of CC50 for cytotoxicity against human MRC5 cells to EC50 for antiviral activity against Echovirus 30 strain UVE/E-30/2013/FR/4-MRS2013 infected in human MRC5 cells; type: toxicity, cell-based; conditions: read-out: Selectivity Index; in short: as §2
Enterovirus A71 [14] = test: Antiviral activity against Enterovirus A71 Laos2011 HFMD18T infected in human RD cells assessed as inhibition of viral RNA copies measured per ml of supernatant at 10 uM treated at time of infection measured after 72 hrs; type: functional; conditions: Enterovirus A
Enterovirus A71 [15] = test: Antiviral activity against Enterovirus A71 Laos2011 HFMD18T infected in human RD cells assessed as inhibition of viral RNA copies measured per ml of supernatant at 10 uM measured after 72 hrs; conditions: Enterovirus A
Enterovirus A71 [16] = test: Antiviral activity against Enterovirus A71 Laos2011 HFMD18T infected in human RD cells assessed as inhibition of viral RNA copies measured per ml of supernatant at 10 uM treated 4 hr post infection measured after 72 hrs; type: functional; conditions: Enterovirus A
Enterovirus A71 [17] = test: Antiviral activity against Enterovirus A71 Laos2011 HFMD18T infected in human RD cells assessed as RNA copies measured per ml of supernatant at 10 uM treated at time of infection measured after 72 hrs; type: functional

SMILES | EC50 (Enterovirus A71 [4]) [µM] | selectivity ratio [5] | CC50 [6] [µM] | EC50 (Enterovirus A71 [7]) [µM] | further results
OCc1ccc(-c2ccc(SCc3ccc(-n4cncn4)cc3)nc2)cc1 |  |  |  |  | selectivity ratio [1]: > 181; EC50 (Coxsackievirus): 23.2 µM; EC50 (Human echovirus 30): > 40 µM; CC50 [2]: > 40 µM; selectivity ratio [3]: > 1.7
OCc1cccc(-c2ccc(SCc3ccc(-n4cncn4)cc3)nc2)c1 | 22 | > 14 | > 40 | 2.78 | selectivity ratio [1]: > 1.8; CC50 [2]: > 40 µM
c1ncn(-c2ccc(CSc3ccc(-c4ccc5cn[nH]c5c4)cc3)cc2)n1 |  |  |  | > 40 | 
c1ccc2oc(-c3ccc(SCc4ccc(-n5cncn5)cc4)cc3)cc2c1 |  |  |  | > 40 | 
Cn1cc(-c2ccc(CSc3ccc(-c4ccc5ccccc5c4)cn3)cc2)cn1 | 22.4 | > 3.3 | > 40 | 12 | selectivity ratio [1]: > 1.8; CC50 [2]: > 40 µM
CN(C)c1ncc(-c2ccc(CSc3ccc(-c4ccc(CO)cc4)cn3)cc2)cn1 |  |  |  | > 40 | 
O=C1NC(SCc2ccc(-n3cncn3)cc2)=N/C1=C\c1c[nH]c2ccccc12 | > 40 | 20.7 | 96.3 | 4.65 | CC50 [8]: 33.6 µM
c1ccc2cc(-c3ccc(SCc4ccc(-n5cncn5)cc4)nc3)ccc2c1 | 3.25 | 15.4 | 23.5 | 1.86 | selectivity ratio [1]: > 12; EC50 (Coxsackievirus): 0.99 µM; EC50 (Human echovirus 30): 0.4 µM; Activity (Enterovirus A71 [9]): 0.7 log10/ml; Activity (Enterovirus A71 [10]): 1.5 log10/ml; CC50 [2]: > 40 µM; inhibition at 10 µM (Enterovirus A71 [11]): > 90%; CC50 [8]: 43.2 µM; Activity (Enterovirus A71 [12]): 1.14 log10/ml; selectivity ratio [13]: > 100; inhibition at 10 µM (Enterovirus A71 [14]): > 90%; inhibition at 10 µM (Enterovirus A71 [15]): > 90%; inhibition at 10 µM (Enterovirus A71 [16]): < 90%; selectivity ratio [3]: > 40; Activity (Enterovirus A71 [17]): 1.25 log10/ml
c1ccc2cc(-c3ccc(SCc4ccc(-n5cncn5)cc4)cc3)ncc2c1 | 1.15 | 6.62 | 30.5 | 4.3 | selectivity ratio [1]: > 25; EC50 (Coxsackievirus): 1.22 µM; EC50 (Human echovirus 30): 0.41 µM; CC50 [2]: > 40 µM; CC50 [8]: 31.3 µM; selectivity ratio [13]: > 100; selectivity ratio [3]: > 32
Cn1cc(-c2ccc(SCc3ccc(-n4cncn4)cc3)nc2)cn1 | 0.57 |  |  | 4.38 | 
CCNc1ncc(-c2ccc(CSc3ccc(-c4ccc(CO)cc4)cn3)cc2)cn1 |  |  |  | > 40 | 
OCc1ccc(-c2ccc(SCc3ccc(-c4cnc(N5CCOCC5)nc4)cc3)nc2)cc1 |  |  |  | > 40 | 
Nc1ncc(-c2ccc(CSc3ccc(-c4ccc(CO)cc4)cn3)cc2)cn1 | < 0.37 | 1.81 | 44.7 | 24.7 | selectivity ratio [1]: > 54; CC50 [2]: > 20 µM; CC50 [8]: 36.9 µM
c1ccc(Cn2cc(-c3ccc(CSc4ccc(-c5ccc6ccccc6c5)cn4)cc3)cn2)cc1 |  |  |  | 22.3 | 
CN1CCN(c2ncc(-c3ccc(CSc4ccc(-c5ccc(CO)cc5)cn4)cc3)cn2)CC1 |  |  |  | > 40 | 
c1ccc2cc(-c3ccc(SCc4ccc(-n5cncn5)cc4)cc3)ccc2c1 |  |  |  | > 40 | 
c1ncn(-c2ccc(CSc3ccc(-c4ccc5[nH]ccc5c4)cc3)cc2)n1 |  |  |  | > 40 | 
CN(C)c1ccc(-c2ccc(CSc3ccc(-c4ccc5ccccc5c4)cn3)cc2)cc1 |  |  |  | > 40 | 
Cc1noc(C)c1-c1ccc(CSc2ccc(-c3ccc4ccccc4c3)cn2)cc1 | > 40 | > 1.8 | > 40 | 22.3 | 
CN(C)c1cccc(-c2ccc(CSc3ccc(-c4ccc5ccccc5c4)cn3)cc2)c1 |  |  |  | > 40 | 
c1ccc2cc(-c3ccc(SCc4ccc(-n5cncn5)cc4)nc3)ncc2c1 | > 20 | > 1.8 | > 40 | 22.1 | 
COc1ncc(-c2ccc(CSc3ccc(-c4ccc(CO)cc4)cn3)cc2)cn1 |  |  |  | > 40 | 
c1ccc2c(-c3ccc(SCc4ccc(-n5cncn5)cc4)nc3)cccc2c1 |  |  |  | > 40 | 
CCOc1noc2cc(OCCC3CCN(c4ccc(C)nn4)CC3)ccc12 [VAPENDAVIR] |  |  | > 63 |  | CC50 [2]: > 20 µM
